According to article PMC3776988 (British Journal of Cancer, 2013):
Starred links: 1 amine or outer side, 2 acyl side, 3 side chain; linkers in the order of their positions; H or OH if unused. Positions of bridges follow the written chain, without caps; N, C: chain ends. Non-standard residues stand in square brackets, D forms with d. Residues, ends and D or L forms follow the SMILES beside them. *: point of attachment. X1 = CC[C@H](C)[C@@H](N[*:1])[C@@H](O)CC(=O)O[C@H](C(=O)[C@H](C)C(=O)[*:2])C(C)C; NMeY = CN[C@@H](Cc1ccc(O)cc1)C(=O)O; dNMeL = CN[C@H](CC(C)C)C(=O)O; Pyruvoyl = CC(=O)C(=O)*

Key:
[1] = test system: patients with metastatic/advanced melanoma; conditions: cited from earlier work
patients = conditions: plitidepsin 1-h weekly schedule; ref Izquierdo et al, 2008; cited from earlier work
[2] = test system: patients with advanced malignant melanoma; assay: Phase II stage toxicity; format: in vivo, human; conditions: single-agent plitidepsin 3.2 mg m^−2
Outline: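 Previously untreated adults with advanced melanoma (ECOG PS ⩽2) were randomised without stratification to plitidepsin 3.2 mg m−2 as a 1-h i.v. infusion on days 1, 8 and 15 q4wk. Day-1 dosing could be delayed up to 2 weeks, and day-8/15 doses were skipped if retreatment criteria were unmet. Up to two dose reductions were allowed. Patients receiving ⩾1 infusion were evaluable; AEs were graded by NCI-CTCAE v.3.0.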

| Compound | Responses to single-agent DTIC, % of patients ([1]; generally short lived, ref Falkson et al, 1998, Chapman et al, 1999, Chiarion Sileni et al, 2001, Avril et al, 2004, Bedikian et al, 2006, Schadendorf et al, 2006, Patel et al, 2011) | Response rates reported for single-agent DTIC ([1]; reported range) | Single-agent RD (patients) | Febrile neutropenia [2] | Grade 3 ALT increases, % of patients [2] | Omissions because of treatment-related transaminase increases [2] | Patients who skipped at least one plitidepsin infusion [2] |
| --- | --- | --- | --- | --- | --- | --- | --- |
| CN(C)/N=N/c1[nH]cnc1C(N)=O [DTIC, Dacarbazine] | 6–15% | 5–15% | – | – | – | – | – |
| CC[C@H](C)[C@H]1NC(=O)[C@@H](NC(=O)[C@@H](CC(C)C)N(C)C(=O)[C@@H]2CCCN2C(=O)C(C)=O)[C@@H](C)OC(=O)[C@H](Cc2ccc(OC)cc2)N(C)C(=O)[C@@H]2CCCN2C(=O)[C@H](CC(C)C)NC(=O)[C@@H](C)C(=O)[C@H](C(C)C)OC(=O)C[C@@H]1O [Plitidepsin, plitidepsin] (Pyruvoyl-P[dNMeL]T[X1]LP[NMeY](Me); ester 3-C) | – | – | 3.2 mg m^−2 | no cases | 10% | 25% | 47% |
